The text below walks through data of ChEMBL document CHEMBL3091449, “Synthesis and antimicrobial profile of N-substituted imidazolium oximes and their monoquaternary salts against multidrug resistant bacteria” (2013).

Each structure is given as a SMILES string. Converted amounts (≈) assume the structure as drawn.

Holding throughout (assay type): functional
The test system of test [1] is Pseudomonas aeruginosa. The experiment in a line: Antibacterial activity against GIM-1 expressing Pseudomonas aeruginosa isolate 197 after 18 to 24 hrs by two-fold broth microdilution assay. The essentials:
(§1)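 CLSI two-fold broth microdilution was used. Compounds were dissolved in DMSO, brought to 10 mg/mL in medium, then serially diluted in Mueller Hinton broth over 400–0.09 µg/mL. Overnight MHB cultures were diluted to 10^6 CFU/mL, and 10 µL was added per well. Plates were incubated 18–24 h at 37 °C, then 0.2 mg/mL INT was added for 30 min at 37 °C. MIC was the lowest concentration with no visible growth or pink colour, triplicate.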
On the technique in general: Dilution methods test growth across graded concentrations, often in twofold steps.

The subject of test [2] is Acinetobacter baumannii. Nature of the test: Antibacterial activity against SIM-1 expressing Acinetobacter baumannii isolate 170 after 18 to 24 hrs by two-fold broth microdilution assay. The essentials:
(§2)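 CLSI two-fold broth microdilution. Compounds dissolved in DMSO, 10 mg/mL stock, serially diluted to 400–0.09 µg/mL in Mueller Hinton broth. Wells inoculated with 10^6 CFU/mL bacteria and incubated 18–24 h at 37 °C. 0.2 mg/mL INT added for 30 min. MIC taken as the lowest concentration with no visible growth or pink colour. Triplicate.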

Test [3] deals with Escherichia coli. The experiment in a line: Antibacterial activity against […] expressing Escherichia coli isolate 235 after 18 to 24 hrs by two-fold broth microdilution assay. The essentials: as §2
Test [4] concerns Escherichia coli. The experiment in a line: Antibacterial activity against TEM-1/SHV-12 expressing Escherichia coli isolate 237 after 18 to 24 hrs by two-fold broth microdilution assay. The procedure, abridged: as §2
Test [5] deals with Aeromonas caviae. Nature of the test: Antibacterial activity against TEM-1/CTX-M-15 expressing Aeromonas caviae isolate 260 after 18 to 24 hrs by two-fold broth microdilution assay. The essentials: as §1
For test [6], the system named is Aeromonas caviae. The experiment in a line: Antibacterial activity against […] expressing Aeromonas caviae isolate 258 after 18 to 24 hrs by two-fold broth microdilution assay. The essentials: as §1
For test [7], the system named is Aeromonas hydrophila. Nature of the test: Antibacterial activity against TEM-1/SHV-12 expressing Aeromonas hydrophila isolate 268 after 18 to 24 hrs by two-fold broth microdilution assay. The essentials:
as §1

The test system of test [8] is Kluyvera intermedia. Nature of the test: Antibacterial activity against TEM-1/SHV-12/[…] expressing Enterobacter intermedius isolate 243 after 18 to 24 hrs by two-fold broth microdilution assay. The essentials:
as §1

Test [9] concerns Enterobacter cloacae. The experiment in a line: Antibacterial activity against CTX-15 expressing Enterobacter cloacae isolate 51 after 18 to 24 hrs by two-fold broth microdilution assay.
Test [10] concerns Enterobacter cloacae. The experiment in a line: Antibacterial activity against TEM-1/CTX-M-15 expressing Enterobacter cloacae isolate 62 after 18 to 24 hrs by two-fold broth microdilution assay.
Test [11] deals with Enterobacter cloacae. Nature of the test: Antibacterial activity against TEM-1/SHV-12 expressing Enterobacter cloacae isolate 306 after 18 to 24 hrs by two-fold broth microdilution assay.
The test system of test [12] is Klebsiella pneumoniae. The experiment in a line: Antibacterial activity against TEM-1/SHV-12 expressing Klebsiella pneumoniae isolate 303 after 18 to 24 hrs by two-fold broth microdilution assay. The procedure, abridged: as §1
Test [13] deals with Stenotrophomonas maltophilia. The experiment in a line: Antibacterial activity against […] expressing Stenotrophomonas maltophilia isolate 125 after 18 to 24 hrs by two-fold broth microdilution assay. The essentials: as §1
The subject of test [14] is Aeromonas hydrophila. The experiment in a line: Antibacterial activity against Aeromonas hydrophila FNSST 014 after 18 to 24 hrs by two-fold broth microdilution assay. The essentials: as §1
The subject of test [15] is Pseudomonas aeruginosa. Nature of the test: Antibacterial activity against Pseudomonas aeruginosa FNSST 982 after 18 to 24 hrs by two-fold broth microdilution assay. The procedure, abridged:
as §1

In test [16] the test system is Klebsiella pneumoniae. Nature of the test: Antibacterial activity against Klebsiella pneumoniae FNSST 011 after 18 to 24 hrs by two-fold broth microdilution assay. The essentials:
as §1

The test system of test [17] is Escherichia coli. The experiment in a line: Antibacterial activity against Escherichia coli FNSST 982 after 18 to 24 hrs by two-fold broth microdilution assay. The essentials: as §1
For test [18], the system named is Clostridium perfringens. Nature of the test: Antibacterial activity against Clostridium perfringens FNSST 4999 after 18 to 24 hrs by two-fold broth microdilution assay. The essentials: as §2
The test system of test [19] is Staphylococcus aureus. Nature of the test: Antibacterial activity against Staphylococcus aureus ATCC 25923 after 18 to 24 hrs by two-fold broth microdilution assay. The procedure, abridged: as §1
Test [20] deals with Enterococcus faecalis. The experiment in a line: Antibacterial activity against Enterococcus faecalis ATCC 29212 after 18 to 24 hrs by two-fold broth microdilution assay. The procedure, abridged: as §1
In test [21] the test system is Bacillus cereus. The experiment in a line: Antibacterial activity against Bacillus cereus ATCC 11778 after 18 to 24 hrs by two-fold broth microdilution assay. The procedure, abridged: as §1
The subject of test [22] is Aspergillus fumigatus. Nature of the test: Antifungal activity against Aspergillus fumigatus FNSST 3833 assessed as diameter of zone of inhibition at 250 ug/disc after 72 hrs by disc diffusion method. As to conditions: FNSST 3833, 72 h, read-out: DIZ. The essentials:
(§3)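 Fungi were grown overnight at 30 °C in Sabouraud dextrose broth to 10^4 cfu/mL, and 100 µL was spread on Sabouraud dextrose agar. 6 mm discs carried 250 µg (25 µL of a 10 mg/mL stock in 96% ethanol), with ethanol as the negative control. Incubation was at 30 °C for 48 h (yeast) or 72 h (molds). Zone diameter was read including the disc, in triplicate, mean ± SE.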

For test [23], the system named is Talaromyces funiculosus. The experiment in a line: Antifungal activity against Penicillium funiculosum FNSST 3724 assessed as diameter of zone of inhibition at 250 ug/disc after 72 hrs by disc diffusion method. As to conditions: FNSST 3724, 72 h, read-out: DIZ. The procedure, abridged:
as §3
For orientation: In agar diffusion tests the substance spreads into inoculated agar from a disc or well.

Test [24] deals with Aeromonas hydrophila. The experiment in a line: Antibacterial activity against Aeromonas hydrophila FNSST 014 assessed as diameter of zone of inhibition at 250 ug/disc after 24 hrs by disc diffusion method. As to conditions: FNSST 014, 24 h, read-out: DIZ. The procedure, abridged:
(§4)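 Bacteria were grown overnight at 37 °C in TSB to about 10^6 cfu/mL, and 100 µL was spread on Mueller Hinton agar. Sterile 6 mm discs were each loaded with 25 µL of a 10 mg/mL stock in 96% ethanol, giving 250 µg/disc. Ethanol served as the negative control. Plates were incubated 24 h at 37 °C. Inhibition zone diameter was measured including the disc, in triplicate, as mean ± SE.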

For test [25], the system named is Pseudomonas aeruginosa. Nature of the test: Antibacterial activity against Pseudomonas aeruginosa FNSST 982 assessed as diameter of zone of inhibition at 250 ug/disc after 24 hrs by disc diffusion method. As to conditions: FNSST 982, 24 h, read-out: DIZ. The procedure, abridged: as §4
Test [26] has as its system Klebsiella pneumoniae. The experiment in a line: Antibacterial activity against Klebsiella pneumoniae FNSST 011 assessed as diameter of zone of inhibition at 250 ug/disc after 24 hrs by disc diffusion method. As to conditions: FNSST 011, 24 h, read-out: DIZ. The procedure, abridged: as §4
Test [27] deals with Escherichia coli. Nature of the test: Antibacterial activity against Escherichia coli FNSST 982 assessed as diameter of zone of inhibition at 250 ug/disc after 24 hrs by disc diffusion method. As to conditions: FNSST 982, 24 h, read-out: DIZ. The procedure, abridged:
as §4

Test [28] deals with Clostridium perfringens. Nature of the test: Antibacterial activity against Clostridium perfringens FNSST 4999 assessed as diameter of zone of inhibition at 250 ug/disc after 24 hrs by disc diffusion method. As to conditions: FNSST 4999, 24 h, read-out: DIZ. The procedure, abridged:
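Disc diffusion per CLSI: 100 µL of 10^6 cfu/mL bacterial suspension spread on Mueller Hinton agar. 6 mm discs loaded with 25 µL of 10 mg/mL compound stock in 96% ethanol (250 µg/disc); ethanol as negative control. Incubated 24 h at 37 °C. Inhibition zone diameter measured in mm including the disc, triplicate, reported as mean ± SE.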

Test [29] has as its system Staphylococcus aureus. Nature of the test: Antibacterial activity against Staphylococcus aureus ATCC 25923 assessed as diameter of zone of inhibition at 250 ug/disc after 24 hrs by disc diffusion method. As to conditions: ATCC 25923, 24 h, read-out: DIZ. The essentials:
as §4

The test system of test [30] is Enterococcus faecalis. The experiment in a line: Antibacterial activity against Enterococcus faecalis ATCC 29212 assessed as diameter of zone of inhibition at 250 ug/disc after 24 hrs by disc diffusion method. As to conditions: ATCC 29212, 24 h, read-out: DIZ. The procedure, abridged: as §4
Test [31] concerns Bacillus cereus. The experiment in a line: Antibacterial activity against Bacillus cereus ATCC 11778 assessed as diameter of zone of inhibition at 250 ug/disc after 24 hrs by disc diffusion method. As to conditions: ATCC 11778, 24 h, read-out: DIZ. The procedure, abridged:
as §4

For test [32], the system named is Candida albicans. The experiment in a line: Antifungal activity against Candida albicans ATCC 10231 assessed as diameter of zone of inhibition at 250 ug/disc after 48 hrs by disc diffusion method. As to conditions: ATCC 10231, 48 h, read-out: DIZ. The procedure, abridged:
as §3

As usually defined, the MIC is the smallest concentration in the dilution series that meets the test's criterion for growth inhibition. Read a high MIC as a less susceptible organism. Regarding `C[C@@H](O)[C@H]1C(=O)N2C(C(=O)O)=C(SCCNC=N)C[C@H]12` [IMIPENEM ANHYDROUS], the MIC was above 8 µg/mL in [1]; 8 µg/mL (≈ 26.7 µM) in test [2]; 0.06 µg/mL (≈ 0.2 µM) in [3]; 0.125 µg/mL (≈ 0.418 µM) in test [4]; 2 µg/mL (≈ 6.68 µM) in [5]; 0.25 µg/mL (≈ 0.835 µM) in [6]. In addition, the MIC is 0.06 µg/mL (≈ 0.2 µM) in [7]; 0.12 µg/mL (≈ 0.401 µM) in [8]; 8 µg/mL (≈ 26.7 µM) in test [9]; 0.25 µg/mL (≈ 0.835 µM) in test [10]; 0.25 µg/mL (≈ 0.835 µM) in [11]; 0.12 µg/mL (≈ 0.401 µM) in [12]. In addition, in [13], the MIC was 0.12 µg/mL (≈ 0.401 µM).
For `Cc1ccc(-n2ccnc2/C=N/O)cc1`, the MIC in [14] came to 25 µg/mL (≈ 124 µM); in test [15], 50 µg/mL (≈ 248 µM); in [16] it was 100 µg/mL (≈ 497 µM); in test [17], 25 µg/mL (≈ 124 µM); in test [18], 100 µg/mL (≈ 497 µM); in test [19], 32 µg/mL (≈ 159 µM). Besides, the MIC in test [20] and in test [21] was 50 µg/mL (≈ 248 µM) each time. The zone of inhibition at 250 µg/disc in [22] worked out at 16.3 mm; in [23] it was 15.4 mm; in test [24], 15.7 mm; in test [25] it was 10.9 mm; in [26] it was 9.3 mm; in [27] it was 14.9 mm. In addition, the zone of inhibition at 250 µg/disc in test [28] came out at 12.6 mm; in test [29], 18.5 mm; in [30], 13.8 mm; in test [31], 14.6 mm; in test [32], 20.2 mm.
For `O=C(O)c1cn(C2CC2)c2cc(N3CCNCC3)c(F)cc2c1=O` [CIPROFLOXACIN], the MIC is above 4 µg/mL in [1]; 0.5 µg/mL (≈ 1.51 µM) in test [2]; 1 µg/mL (≈ 3.02 µM) in test [5]; 0.5 µg/mL (≈ 1.51 µM) in test [6]; 2 µg/mL (≈ 6.04 µM) in [7]; 0.5 µg/mL (≈ 1.51 µM) in [8]. Besides, in [12], 2 µg/mL (≈ 6.04 µM) was the least that counted as inhibitory (MIC).
`O/N=C/c1n(Cc2ccccc2)cc[n+]1Cc1ccccc1.[Br-]`: the minimum inhibitory concentration (MIC) turned out to be 50 µg/mL in test [14]; 62.5 µg/mL in test [15]; 42 µg/mL in test [16]; 100 µg/mL in test [17]; 25 µg/mL in test [18]; 12.5 µg/mL in [19]. Further, the MIC is 12.5 µg/mL in test [20] and 75 µg/mL in test [21]. The zone of inhibition at 250 µg/disc worked out at 20.9 mm in test [22]; 17.6 mm in [23]; 17.1 mm in test [24]; 12.4 mm in [25]; 18.6 mm in test [26]; 14.2 mm in test [27]. Besides, the zone of inhibition at 250 µg/disc in test [28] was 18.3 mm; in test [29] it was 14.2 mm; in test [30], 17.1 mm; in test [31], 15.5 mm; in test [32], 20.9 mm.
